Consider 48 sequences from the EternaBench riboswitch data.

This data set has as its system MS2 coat protein. Briefly: apparent Kd, MS2 coat protein; higher = weaker binding; RNA-MaP array; FMN 200 µM where present. An outline of the steps:
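Stalled E. coli RNA polymerase produced the designs on Illumina sequencing-chip clusters. SNAP-549-labelled MS2 coat protein was added from 0.7 or 1.5 nM, doubling to 3 µM, without and then with constant ligand, in 100 mM Tris-HCl pH 7.5, 80 mM KCl, 4 mM MgCl2, BSA, DTT, yeast tRNA and Tween-20. The apparent Kd is the median of filtered per-cluster fits of green signal normalised to red-channel RNA signal and control-cluster median Fmax.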

[1] abbreviates: designed as: OFF switch for flavin mononucleotide, no ligand.
[2] abbreviates: ligand present: flavin mononucleotide, designed as: OFF switch for flavin mononucleotide.
Where [3] appears, read: designed as: ON switch for flavin mononucleotide, no ligand.
[4] abbreviates: ligand present: flavin mononucleotide, designed as: ON switch for flavin mononucleotide.

For “UUAUGACCGUAAAUAAGGUUGUCGAAGGAUAUUACAGGAGUACGAUCACAUGAGGAUCACCCAUGUAAGAAGGUCGAUACGCUG”, the apparent Kd (in general, a dissociation constant that holds for the conditions of the assay) runs as follows: under setting [1], 17 nM; under setting [2], 76.4 nM.
Turning to “UUGGACGUCGUAUGAUAUGUAGGAUAUUCCUACAUGAGGAUCACCCAUGUUGACAUGGAAGAAGGACAGAAGGACGAUGUCCAU”, the “apparent Kd” value under setting [3] amounted to 192 nM and the “apparent Kd” value under setting [4] turned out to be 6.74 nM.
On the same counts, the results for “GCACGAGACUAAGGAUAUGGUGUACCUACAUGUAACAUGAGGAUCACCCAUGUGGUAAGUAUGAUUCAGAAGGUAGAGACGUGC” are 33.2 nM and 20 nM.
For the sequence “AAAAUGUGAGGAUAUCAGGUGUGCUAGCGAACUGGUACAUCUGAGAAGGCACAUGAGGAUCACCCAUGUUCCUU”, the “apparent Kd” value came to 15.8 nM under setting [1] and 57 nM under setting [2].
On the same counts, the results for “UCAAGUAUGUAGGAUAUGAUGUGAUUUUACAUAUCAGAAGGACGUACAUGAGGAUCACCCAUGUAACUUGCAUG” are 112 nM and 42.2 nM.
For “AAAUAAACUACGAAGAUAUCCUCACAUGAGGAUCACCCAUGUCAGGAUAUUUGUCCUAAAAGGACAGAGAAGGGACGUCGUAGA”, in that order: 5.09 nM and 7.54 nM.
Take “UGUCGGAGCAGAGGAUAUUACAUGAGGAUCACCCAUGUGUGAACCAAUAGCUGGAAACAGCAAUGUAAGAAGGCUGCUCCGACA”: the “apparent Kd” value under setting [1] came to 58.4 nM and the “apparent Kd” value under setting [2] worked out at 29.2 nM.
Take “UAUAUAUAGUAAGGAUAUGUAUUUAUUUAAUAAACAGAAGGUACUGACAUGAGGAUCACCCAUGUUUUAGUGUGGGCAUGUAGA”: the “apparent Kd” value by setting is: under setting [1], 79.7 nM; under setting [2], 149 nM.
For “GGUACUCAAAGAGUACCAAUACGAACAUGAGGAUCACCCAUGUAGGAUAUGCUAAAACCGGAGUAGCAGAAGGACAUGUGCCUA”, in that order: 15.3 nM and 66.6 nM.
For the sequence “CAAACAAGUGCGAGCUGACACAUGAGGAUCACCCAUGUAACACAGGAUAUCUGUCAAGGCGUGAAAGAGAAGGGUGGUCGGAAA”, the “apparent Kd” value under setting [3] turned out to be 226 nM and the “apparent Kd” value under setting [4] came out at 375 nM.
With “UUAAUUAAUUAAUUCGUCAAUUACAUGAGGAUCACCCAUGUAUAGGAUAUGCAGUGGAAUACACUGCAGAAGGAUACAAAGACG”, the “apparent Kd” value reads like this: under setting [1], 18.3 nM; under setting [2], 21.4 nM.
For “CUUAUGUAAGGAUAUCAGUAGUAAAAAAAUAAAAUUACUACUGAGAAGGUACAUGAGGAUCACCCAUGUAUCUU”, in that order: 17.6 nM and 14 nM.
For “UUUUAACAUGAGGAUCACCCAUGUGAGGAUAUCGAAAUUUAUAUUUAUAUUUAUAAAUCGAGAAGGCACAUUUU”, in that order: 110 nM and 99.1 nM.
For the sequence “GCGCAGUCAGGAUAUGCCGCUGGCGAUCACCGUGGGCAAAGGCAGAAGGGACAUGAGGAUCACCCAUGUGGCGC”, the “apparent Kd” value was determined as 72.1 nM under setting [1] and 32.9 nM under setting [2].
For “UAAUUGUGAGGAUAUCAGGUGUGCUAGCGUACUGGUACAUCUGAGAAGGCACAUGAGGAUCACCCAUGUUCCUU”, in that order: 13.8 nM and 37.6 nM.
On to “UGUACAUUAUUAAGUAAUUAGGCGAAGGAUAUAUAACAUGAGGAUCACCCAUGUACUAAAUUGAAGUAGAAGGUUGAGCAUUUC”, for which the “apparent Kd” value under setting [3] worked out at 16.2 nM and the “apparent Kd” value under setting [4] is 13.7 nM.
On the same counts, the results for “CGGUAUCGACAGAAGGACGUAGCACAUGAGGAUCACCCAUGUCCGUAAUGUAGGAUAUGUACGGCCGAUCUCACGCAACACUAA” are 37.1 nM and 13 nM.
Take “UCCGUGGCAUCUCGCGCGUGUCCACAUGAGGAUCACCCAUGUCAGGAUAUACGGAAUGUCGUUCCGUAGAAGGGACAAGGGCUG”: the “apparent Kd” value under setting [1] came to 172 nM and the “apparent Kd” value under setting [2] is 108 nM.
For the sequence “UAUAUAUAGUAAGGAUAUGUAAUUUUUUUAUAAACAGAAGGUACUGACAUGAGGAUCACCCAUGUUUUAGUGUGGGCAUGUAGA”, the “apparent Kd” value reads like this: under setting [1], 107 nM; under setting [2], 169 nM.
For “AGAUCAGUCUGAGUGCCUCGCGCGAGAAGGUACAGUGUUGUCCUGUUACAUGAGGAUCACCCAUGUAAGGAUAUCGCCGAGGAG”, in that order: 7.86 nM and 28.4 nM.
In the case of “CGUGCGUCGACAGGAUAUACAGAUUGGCUCCGGUACAUGAGGAUCACCCAUGUAGAAGGGUCACGCACAGUUAGUUCGUUAUUA”, the “apparent Kd” value was determined as 8.52 nM under setting [1] and 37.9 nM under setting [2].
On the same counts, the results for “UCUUUACAUGAGGAUCACCCAUGUGAGGAUAUGGAUUCGCUGGCCGUAGCCAGUGGAUCCAGAAGGCGCAUGAU” are 26.6 nM and 48 nM.
On the same counts, the results for “ACUAUACGAGGAUAUGCUGUCAGUACUCAGAGGUUAAUGUGACAUGAGGAUCACCCAUGUAGAAGGCGUUUACU” are 34.2 nM and 23.8 nM.
Regarding “CGAAGUCCGUAGAAGGGUGACAUGAGGAUCACCCAUGUGCGAGCGGAUGGAGUCAGCGGCUCGCCACAGGAUAUACGGAGCACG”, the “apparent Kd” value by setting is: under setting [3], 30.6 nM; under setting [4], 65.3 nM.
For “GGGUACAUCGGAGGAUAUCAUGUAAAUACAUGAGGAUCACCCAUGUCGAGGGAGACAUCGGAGAUUGAGAAGGCCGAUGUACCG”, in that order: 57.4 nM and 460 nM.
On to “CCGAGGCUAGGAUAUUGACGAUAAUACAUGAGGAUCACCCAUGUGAGUCGUGUAUGCGCGCAAGAAGGAGUAAUAA”, for which the “apparent Kd” value was 14 nM under setting [1] and 17.6 nM under setting [2].
For “AGAGUGUGAGGAUAUAUGGUGAAGAUGAAGGGAUAGAAGGAGUAGAAGGUACAUGAGGAUCACCCAUGUUAGGA”, in that order: 25.2 nM and 25.7 nM.
On the same counts, the results for “UUACUACAUGAGGAUCACCCAUGUCAGGAUAUUGUCUAUACUUUGGAAUAUGUGUCGAUAAGAAGGGACUAUAU” are 18.9 nM and 21.5 nM.
“GCUGCAUAGGCAGGAUAUGCAACAAUUCGAAUAAAAUAUAACGAAUUGACAUGAGGAUCACCCAUGUAGAAGGGCCUGUGCAGU”: the “apparent Kd” value under setting [1] is 18.6 nM and the “apparent Kd” value under setting [2] is 20 nM.
Take “UUCAUCGAUGAAGGAUAUCUAUGUCCAACAUGAGGAUCACCCAUGUUGAGGAUUACCUAUGUGUAGGAGAAGGUCAAUAUAACU”: the “apparent Kd” value is, setting by setting: under setting [3], 7.02 nM; under setting [4], 6.28 nM.
On the same counts, the results for “GUGCUCAUGUAAGGAUAUGCAGCCGUUUCGGCUGCAGAAGGUACUAUAAUACAUGAGGAUCACCCAUGUCUCUAUAAUUUGGUG” are 113 nM and 239 nM.
With “GUCAGCUCGUGAGGAUAUACAACACUGCUUCGGCAGUGUAUCAAGAUCACAUGAGGAUCACCCAUGUAGAAGGCACGAGCUGAU”, the “apparent Kd” value under setting [1] was found to be 13.2 nM and the “apparent Kd” value under setting [2] stood at 234 nM.
For “AUAGGUCAAGGAUAUACAUGAGGAUCACCCAUGUAAAUAACUCCAUCCAACUCCACAAGUAGAAGGUGAAAUAA”, in that order: 17 nM and 16.5 nM.
On the same counts, the results for “CCGCCUCUAGUCAGGAUAUUUACGGAAGAGCACGAAGAGAAGGGACAUGAGGAUCACCCAUGUUUGAUCACGGC” are 30.5 nM and 31.4 nM.
On the same counts, the results for “AUCUUGCGAGGAUAUACUUACUUUUUUUUAUUUGGUUGCGAACAUGAGGAUCACCCAUGUAGAAGGUGCAUAAC” are 26 nM and 24.1 nM.
With “GCAAAGCCUGACAUGAGGAUCACCCAUGUUAGAUUGUUAUGUCAGGAUAUUGUCUAGACACUAGACAAGAAGGGAUGCUUUGCU”, the “apparent Kd” value by setting is: under setting [3], 366 nM; under setting [4], 34.2 nM.
With “GCACAUGGCAUAGGAUAUAGAACUUUACUUUAUAUAGGUAGUUACACUUAACUAGAAGGAUGUUACAUGAGGAUCACCCAUGUU”, the “apparent Kd” value turned out to be 25.4 nM under setting [3] and 20 nM under setting [4].
With “GGAUGACAAAGUCAUCCAAUACGAACAUGAGGAUCACCCAUGUAGGAUAUGCUACUCAAAGAGUAGCAGAAGGACAUGUGUCUU”, the “apparent Kd” value is, setting by setting: under setting [1], 30 nM; under setting [2], 143 nM.
For “CUCUACAUAGGAUAUACAUGAGGAUCACCCAUGUAUGUUUCGACAUGCGUUUACCUCGGUAGAAGGAUGUAGUA”, in that order: 68.2 nM and 185 nM.
For “ACAAGAUCAGGAUAUACAUGAGGAUCACCCAUGUUUAUCAAAAAGGGACUUUCUUAAUGUAGAAGGGAUCUUGU”, in that order: 27.5 nM and 83.9 nM.
On the same counts, the results for “UCGUUGUCAGGAUAUCGUGUAUUCAACUUUAGUUUUAUAUUCGAGAAGGGACAUGAGGAUCACCCAUGUUACGU” are 133 nM and 257 nM.
For the sequence “GUGGUCAGACAUGAGGAUCACCCAUGUGGAAUAAAUAAGGAAUAGGAUAUGGAAUAUAGGAUAUACCAGAAGGGUUGGUUGGUG”, the “apparent Kd” value runs as follows: under setting [3], 98.4 nM; under setting [4], 114 nM.
For “CAUGUCCUCACAGGAUAUGCACCACUUUGUGGUGCAGAAGGGUGGAUACAUGAGGAUCACCCAUGUGGACAUGAUAUAUUUAAG”, in that order: 708 nM and 58.4 nM.
On the same counts, the results for “GCUGUCGCAUGAGGAUAUGGUCAGCUUUGCUGACCAGAAGGCAUGUCAAUAGACAUGAGGAUCACCCAUGUAGUAAGGGCGGCU” are 466 nM and 48.8 nM.
For “UAAACAUGAGGAUCACCCAUGUAAUGAUCGGUUGAUGAAAGUGAGGAUAUACAAAAUUUUAUGGAGUAGAAGGCACUGGGUUCU”, in that order: 49.9 nM and 40.3 nM.
For “AAUGAGCAGUAGAAGGCAUGUCUACGGACAUGAGGAUCACCCAUGUUGUGAAUCCGAAAGGAGCGUGAGGAUAUACUGCUCUAA”, the “apparent Kd” value is, setting by setting: under setting [3], 85.6 nM; under setting [4], 18.8 nM.
For “GGAGCACAUGAAUACAUGAGGAUCACCCAUGUCAAAAGAUAUGAGGAUAUGGAUCGGAAAACGAUCUAGAAGGCAUAGUGCUCC”, in that order: 28.8 nM and 6.98 nM.
Turning to “CAUAACGGCUGAGGAUAUUGAAUGUGCGUGGACAUGAGGAUCACCCAUGUUCAAGAAGGCAGCAAUUUACUUGGGUCUACCCGC”, the “apparent Kd” value is, setting by setting: under setting [1], 40.9 nM; under setting [2], 309 nM.
